Laboratory results taken from PubChem BioAssay.
Active and inactive are the calls of the source. Cut-off read from the data, not from the text of the source, unless noted: active = inhibition above about 30%; inactive = the rest.

Columns and labels:
[1] = reduced viability of SK-BR-3 breast cancer cells – cell-based, 24 h, human, pilot screen (AID 572;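 active = viability at or below 10% of carrier control in both of two separate runs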;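 note: compound exposure lasted between 18 and 24 h rather than exactly 24 h; 100% = carrier-treated control wells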); conditions: SK-BR-3 viability, CellTiter-Glo luminescence, at 10 µM, stronger effect = lower value
[2] = HUVEC growth inhibition – cell-based, human, primary screen (AID 575;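 active = viability at or below 30% in both replicate assays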;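 note: 100% = median of untreated cell wells with 0.1% DMSO on each plate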); conditions: HUVEC proliferation, CellTiter-Glo luminescence, 72 h; at 10 µM; stronger effect = lower value
How it was run: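 system = HUVEC primary cells | amount = 1250 cells/well | buffer or medium = supplemented EBM, 2% fetal bovine serum | dosing = single-point 10 µM, DMSO 0.1% final | times = 72 h compound incubation | detection = CTG luminescence | read-out = % viability relative to median vehicle-well signal on each plate | control set = vehicle and MePR control wells | format = collagen-coated 384-well format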

[3] = H69AR cell proliferation blockers – human, duplicate replicates, primary screen (AID 580;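 active = viability at or under a set limit in both replicates, limit being median viability minus 3 SD, cut at about 48% in these data, passing the limit was not always enough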;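 note: 100% = mean luminescence of untreated wells and 0% = no signal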); conditions: H69AR lung tumor cells viability, ATP luminescence, 72 h; at 10 µM; stronger effect = lower value
[4] = MRP1 drug-resistance reversers in H69AR cells – cell-based, doxorubicin co-treatment, pilot screen (AID 601;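 active = viability loss from added drug above about 55%, and viability with drug at most 40%, in both replicates, limit read from the data, passing the limit was not always enough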); conditions: CellTiter-Glo, 72 h, at 10 µM; for differential viability (reversal): stronger effect = higher value
[5] = yeast transport mutant growth inhibition pilot in 384-well plates, post-Golgi transport modulator project (AID 636; in the data active = inhibition above about 31%); conditions: absorbance 615 nm, about 18 h, stronger effect = higher value
[6] = growth suppression of yeast trafficking mutant, preliminary HTS, modulators of trafficking downstream of Golgi apparatus project, 1536-format plate, OD 615 nm (AID 637); conditions: yeast transport mutant growth, absorbance 615 nm, 18 h; stronger effect = higher value
[7] = H69AR cells + 2 uM doxorubicin, measured here: viability with 2 uM doxorubicin, stronger effect = lower value
[8] = H69AR cells, compound alone cytotoxicity

| SMILES | viability [1] | viability [2] | viability [3] | differential viability (reversal) ([4]; H69AR cells + 2 uM doxorubicin) | viability [4, 7] | viability [4, 8] | inhibition [5] | inhibition [6] |
| --- | --- | --- | --- | --- | --- | --- | --- | --- |
| CCCCCCC(c1c(C)n(C)n(-c2ccccc2)c1=O)c1c(C)n(C)n(-c2ccccc2)c1=O | 90% (inactive) | 99.9% (inactive) | 80.8% (inactive) | 2.09% (inactive) | 78.7% | 80.8% | -3.47% (inactive) | -0.18% (inactive) |
| O=C1CC(c2ccccc2)Cc2nc(N3CCc4ccccc43)ncc21 (centres undefined) | 79% (inactive) | 108% (inactive) | 76.5% (inactive) | 12% (inactive) | 64.6% | 76.5% | -6.89% (inactive) | 1.82% (inactive) |
| COCCn1c(Sc2nc(C)cs2)nc2c1c(=O)[nH]c(=O)n2C | 85% (inactive) | 106% (inactive) | 101% (inactive) | 4.51% (inactive) | 96.6% | 101% | -5.07% (inactive) | 3.45% (inactive) |
| O=C(CCNNC(=O)c1ccncc1)NCc1ccccc1 | 72% (inactive) | 84.7% (inactive) | 93.5% (inactive) | 6.55% (inactive) | 87% | 93.5% | -7.53% (inactive) | -2.67% (inactive) |
| Nc1nc2c(ncn2COCCO)c(=O)[nH]1 | 97% (inactive) | 86.9% (inactive) | 98.9% (inactive) | 3.38% (inactive) | 95.5% | 98.9% | 0.65% (inactive) | 3% (inactive) |
| O=C(NCCCN1CCOCC1)c1cc(-c2ccc(Cl)cc2)on1 | 88% (inactive) | 103% (inactive) | 94.1% (inactive) | 15.9% (inactive) | 78.2% | 94.1% | -6.8% (inactive) | 0.55% (inactive) |
| Cc1ccc(Cl)c(Nc2ccccc2C(=O)O)c1Cl | 135% (inactive) | 47.9% (inactive) | 91.3% (inactive) | -6.54% (inactive) | 97.9% | 91.3% | -0.78% (inactive) | 4.67% (inactive) |
| CCOC(=O)CSc1nnc(NCC(=O)OC(C)C)c(=O)[nH]1 | 102% (inactive) | 93.9% (inactive) | 93.3% (inactive) | 1.93% (inactive) | 91.4% | 93.3% | -1.56% (inactive) | -3.61% (inactive) |
| COc1cccc(NS(=O)(=O)c2ccc3[nH]cc(C(=O)NC4CC4)c(=O)c3c2)c1 | 101% (inactive) | 70.3% (inactive) | 70.1% (inactive) | -15.6% (inactive) | 85.7% | 70.1% | -1.04% (inactive) | 2.13% (inactive) |
| CCCCCc1nnc(NC(=O)Cc2cccs2)s1 | 74% (inactive) | 110% (inactive) | 102% (inactive) | 10.7% (inactive) | 90.8% | 102% | -6.71% (inactive) | 3.64% (inactive) |
| COc1ccc(CCNC(=O)CSCc2n[nH]c(=O)[nH]2)cc1OC | 110% (inactive) | 89.3% (inactive) | 88.5% (inactive) | -0.08% (inactive) | 88.6% | 88.5% | -10.7% (inactive) | 0% (inactive) |
| CCN(C(=O)c1c(OC)cccc1OC)c1nnc(-c2cccnc2)s1 | 95% (inactive) | 87.7% (inactive) | 92.7% (inactive) | 1.89% (inactive) | 90.8% | 92.7% | -5.81% (inactive) | -7.82% (inactive) |
| C[C@]12CCC(=O)C=C1CC[C@@H]1[C@@H]2[C@@H](O)C[C@@]2(C)[C@H]1CC[C@]2(O)C(=O)CO | 103% (inactive) | 96.2% (inactive) | 105% (inactive) | 5.76% (inactive) | 98.9% | 105% | -1.43% (inactive) | -3.83% (inactive) |
| CC(=O)NCCC(=O)Nc1ccc(C)c(F)c1 | 110% (inactive) | 110% (inactive) | 91.4% (inactive) | -17% (inactive) | 108% | 91.4% | -2.05% (inactive) | 3.09% (inactive) |
| COc1cc(C(=O)OCc2cc3ccccc3[nH]c2=O)cc(OC)c1OC | 117% (inactive) | 68.6% (inactive) | 82.4% (inactive) | 11.3% (inactive) | 71.1% | 82.4% | -2.8% (inactive) | -2.91% (inactive) |
| CCC1CCCCN1C(=O)C1CC(c2cc(Cl)c(OC)cc2OC)=NO1 (centres undefined) | 86% (inactive) | 89.7% (inactive) | 96.6% (inactive) | -4.29% (inactive) | 101% | 96.6% | -2.86% (inactive) | -3.77% (inactive) |
| CCC1(C(=O)OC)NC(c2cccc(F)c2)C2C(=O)N(C)C(=O)C21 (centres undefined) | 91% (inactive) | 96.1% (inactive) | 88.3% (inactive) | -1.59% (inactive) | 89.8% | 88.3% | -6.08% (inactive) | 0.73% (inactive) |

| SMILES | viability [1] | viability [2] | viability [3] | differential viability (reversal) ([4]; H69AR cells + 2 uM doxorubicin) | viability [4, 7] | viability [4, 8] | inhibition [5] | inhibition [6] |
| --- | --- | --- | --- | --- | --- | --- | --- | --- |
| Cc1nn(-c2nc3ccccc3[nH]2)c(N)c1-c1ccccc1 | 97% (inactive) | 62.5% (inactive) | 41.3% (active) | -27.6% (inactive) | 68.9% | 41.3% | 11.6% (inactive) | 2.7% (inactive) |
| Cc1nc2ncnn2c(C)c1CCC(=O)NCCCN1CCN(c2cccc(Cl)c2)CC1 | 78% (inactive) | 76.4% (inactive) | 96.5% (inactive) | 6.44% (inactive) | 90.1% | 96.5% | -2.21% (inactive) | -3.77% (inactive) |
| CCOC(=O)C1CCCN(CC(=O)NC2CC2)C1 (centres undefined) | 112% (inactive) | 96.6% (inactive) | 88.2% (inactive) | -1.56% (inactive) | 89.7% | 88.2% | -7.16% (inactive) | -2.91% (inactive) |
| CCc1c(C)c2ccc(OCC(=O)OC)cc2oc1=O | 109% (inactive) | 92.8% (inactive) | 94.4% (inactive) | -2.49% (inactive) | 96.9% | 94.4% | -1.49% (inactive) | 21.4% (inactive) |
| CC(=O)[C@H]1CC[C@H]2[C@@H]3CCC4=CC(=O)CC[C@]4(C)[C@H]3[C@H](O)C[C@]12C | 87% (inactive) | 83.6% (inactive) | 100% (inactive) | 3.85% (inactive) | 96.6% | 100% | 2.08% (inactive) | -6.83% (inactive) |
| CCCCNC(=O)c1nnn(-c2ccccc2)c1N | 88% (inactive) | 113% (inactive) | 92.2% (inactive) | -0.63% (inactive) | 92.8% | 92.2% | 4.03% (inactive) | 2.3% (inactive) |
| CCCCN1C[C@H](O)[C@@H](O)[C@H](O)[C@H]1CO | 123% (inactive) | 88.9% (inactive) | 96.5% (inactive) | -3.9% (inactive) | 100% | 96.5% | 1.82% (inactive) | 27% (inactive) |
| CC(=O)Nc1c(O)n(C)c2ccccc12 | 65% (inactive) | 103% (inactive) | 96.3% (inactive) | -14.5% (inactive) | 111% | 96.3% | -5.75% (inactive) | 4.55% (inactive) |
| COc1ccc(-c2ccc(=O)n(Cc3cc(=O)n4ccccc4n3)n2)cc1 | 102% (inactive) | 107% (inactive) | 97% (inactive) | 5.91% (inactive) | 91.1% | 97% | -3.38% (inactive) | 4.36% (inactive) |
| COc1ccc(NS(=O)(=O)c2ccc(N)cc2)nn1 | 91% (inactive) | 100% (inactive) | 104% (inactive) | 8.44% (inactive) | 95.3% | 104% | -0.78% (inactive) | 0% (inactive) |
| CCN1C(=O)CC(N2CCC(Nc3ccc(F)cc3)CC2)C1=O (centres undefined) | 78% (inactive) | 93.5% (inactive) | 92.3% (inactive) | 1.94% (inactive) | 90.3% | 92.3% | -0.65% (inactive) | -0.98% (inactive) |
| CCO/C([O-])=N/c1c[n+](N2CCOCC2)no1 | 81% (inactive) | 95.9% (inactive) | 86.7% (inactive) | -3.3% (inactive) | 90% | 86.7% | 1.3% (inactive) | 2.33% (inactive) |
| O=C(CN1CCN(Cc2ccccc2)CC1)Nc1ccc(Cl)cn1 | 94% (inactive) | 88.8% (inactive) | 85.1% (inactive) | -1.43% (inactive) | 86.5% | 85.1% | -8.08% (inactive) | 4.35% (inactive) |
| CNC(=O)OC(C)CNS(=O)(=O)c1ccc(C)cc1 (centres undefined) | 60% (inactive) | 106% (inactive) | 97% (inactive) | 6.22% (inactive) | 90.8% | 97% | -7.4% (inactive) | 0.55% (inactive) |
| Cc1cc(C)n(-c2nc3sc4c(c3c3nnc(SCC(N)=O)n23)CC(C)(C)OC4)n1 | 84% (inactive) | 97.4% (inactive) | 90.7% (inactive) | 3.85% (inactive) | 86.8% | 90.7% | 0.68% (inactive) | -3.87% (inactive) |
| COC(=O)CCC(=O)Nc1ccc(S(=O)(=O)N2CCCCCC2)cc1 | 103% (inactive) | 99.2% (inactive) | 100% (inactive) | 1.32% (inactive) | 98.8% | 100% | -1.69% (inactive) | 1.15% (inactive) |
